{"source": "ChEMBL document CHEMBL1137942", "about": "“Design, synthesis, and biological activity of novel, potent, and selective (benzoylaminomethyl)thiophene sulfonamide inhibitors of c-Jun-N-terminal kinase” (J Med Chem, 2004)", "key": {"[1]": {"molecular_target": "Serine/threonine-protein kinase Chk2 (Homo sapiens) (UniProt O96017)", "assay": "Percentage activity of human CHK2 in the presence of 10 uM of compound and 10 uM of ATP in comparison with control"}, "[2]": {"molecular_target": "Serine/threonine-protein kinase N2 (Homo sapiens) (UniProt Q16513)", "sequence (Q16513 whole entry, looked up)": "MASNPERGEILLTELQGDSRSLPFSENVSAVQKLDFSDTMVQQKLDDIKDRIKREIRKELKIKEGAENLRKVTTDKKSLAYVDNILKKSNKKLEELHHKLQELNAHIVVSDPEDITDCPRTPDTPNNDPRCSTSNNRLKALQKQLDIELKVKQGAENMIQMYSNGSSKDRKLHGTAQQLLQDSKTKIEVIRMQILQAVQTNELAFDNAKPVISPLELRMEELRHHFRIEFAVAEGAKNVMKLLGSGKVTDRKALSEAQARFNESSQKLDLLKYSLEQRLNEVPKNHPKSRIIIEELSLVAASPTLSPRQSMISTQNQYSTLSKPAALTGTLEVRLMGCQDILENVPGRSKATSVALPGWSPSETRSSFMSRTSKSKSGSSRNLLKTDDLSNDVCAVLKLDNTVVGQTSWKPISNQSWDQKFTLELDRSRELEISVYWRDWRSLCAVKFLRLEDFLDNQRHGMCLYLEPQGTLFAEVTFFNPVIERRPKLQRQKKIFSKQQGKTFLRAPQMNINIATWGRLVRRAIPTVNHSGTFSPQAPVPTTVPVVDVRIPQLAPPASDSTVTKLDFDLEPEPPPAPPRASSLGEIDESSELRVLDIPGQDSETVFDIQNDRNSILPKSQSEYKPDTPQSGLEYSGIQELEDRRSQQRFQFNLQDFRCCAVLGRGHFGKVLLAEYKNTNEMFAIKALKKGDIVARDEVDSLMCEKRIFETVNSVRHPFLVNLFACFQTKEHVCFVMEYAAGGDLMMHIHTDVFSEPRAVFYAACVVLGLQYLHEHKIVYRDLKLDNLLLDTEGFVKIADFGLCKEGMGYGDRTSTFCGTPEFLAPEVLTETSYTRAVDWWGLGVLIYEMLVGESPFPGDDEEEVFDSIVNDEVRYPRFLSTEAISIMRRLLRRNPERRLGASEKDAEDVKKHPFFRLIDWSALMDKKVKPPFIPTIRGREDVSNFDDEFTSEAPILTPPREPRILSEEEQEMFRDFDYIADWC", "assay": "Percentage activity of human PRK2 in the presence of 10 uM of compound and 10 uM of ATP in comparison with control"}, "[3]": {"molecular_target": "Protein kinase C epsilon type (Homo sapiens) (UniProt Q02156)", "assay": "Percentage activity of human PKC epsilon in the presence of 10 uM of compound and 10 uM of ATP in comparison with control"}, "[4]": {"molecular_target": "Tyrosine-protein kinase SYK (Homo sapiens) (UniProt P43405)", "assay": "Percentage activity of human Syk in the presence of 10 uM of compound and 10 uM of ATP in comparison with control"}, "[5]": {"molecular_target": "Ribosomal protein S6 kinase alpha-1 (Homo sapiens) (UniProt Q15418)", "assay": "Percentage activity of human Rsk1 in the presence of 10 uM of compound and 10 uM of ATP in comparison with control"}, "[6]": {"molecular_target": "Rho-associated protein kinase 2 (Homo sapiens) (UniProt O75116)", "sequence (O75116 whole entry, looked up)": "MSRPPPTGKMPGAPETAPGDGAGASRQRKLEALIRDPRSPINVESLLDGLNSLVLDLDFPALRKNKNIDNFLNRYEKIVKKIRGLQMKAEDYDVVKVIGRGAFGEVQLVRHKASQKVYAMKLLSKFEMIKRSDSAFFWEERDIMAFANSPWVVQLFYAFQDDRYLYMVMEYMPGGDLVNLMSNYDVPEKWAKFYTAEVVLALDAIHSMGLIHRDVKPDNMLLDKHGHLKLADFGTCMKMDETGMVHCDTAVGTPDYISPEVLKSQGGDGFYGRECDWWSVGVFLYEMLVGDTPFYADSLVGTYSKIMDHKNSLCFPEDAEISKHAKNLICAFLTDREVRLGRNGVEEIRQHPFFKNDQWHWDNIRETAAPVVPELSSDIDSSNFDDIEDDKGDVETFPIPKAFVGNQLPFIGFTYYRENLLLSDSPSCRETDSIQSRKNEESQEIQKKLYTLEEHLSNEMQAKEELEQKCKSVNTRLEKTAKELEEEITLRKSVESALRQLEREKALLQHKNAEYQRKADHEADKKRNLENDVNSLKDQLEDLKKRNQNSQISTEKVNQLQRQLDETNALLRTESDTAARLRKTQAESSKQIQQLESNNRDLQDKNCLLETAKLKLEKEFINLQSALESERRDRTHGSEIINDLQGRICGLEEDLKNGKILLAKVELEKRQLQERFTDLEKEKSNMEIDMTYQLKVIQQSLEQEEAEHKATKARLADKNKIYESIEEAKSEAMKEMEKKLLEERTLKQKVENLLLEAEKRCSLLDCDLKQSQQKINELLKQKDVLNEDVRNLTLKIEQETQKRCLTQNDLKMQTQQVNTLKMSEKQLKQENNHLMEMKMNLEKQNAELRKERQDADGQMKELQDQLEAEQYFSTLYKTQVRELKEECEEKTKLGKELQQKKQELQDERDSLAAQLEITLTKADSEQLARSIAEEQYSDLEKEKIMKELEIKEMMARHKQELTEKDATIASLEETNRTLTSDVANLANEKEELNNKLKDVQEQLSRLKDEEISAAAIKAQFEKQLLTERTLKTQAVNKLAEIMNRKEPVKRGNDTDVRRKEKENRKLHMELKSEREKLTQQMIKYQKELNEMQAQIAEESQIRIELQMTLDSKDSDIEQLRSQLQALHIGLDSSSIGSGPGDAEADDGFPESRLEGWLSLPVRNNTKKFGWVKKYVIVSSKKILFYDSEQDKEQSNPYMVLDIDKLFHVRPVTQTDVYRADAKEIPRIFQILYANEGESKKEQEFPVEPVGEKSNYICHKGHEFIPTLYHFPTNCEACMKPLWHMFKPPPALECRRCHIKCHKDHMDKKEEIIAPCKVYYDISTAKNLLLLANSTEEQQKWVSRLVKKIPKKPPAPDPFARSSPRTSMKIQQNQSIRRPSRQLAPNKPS", "assay": "Percentage activity of human ROCK-II in the presence of 10 uM of compound and 10 uM of ATP in comparison with control"}, "[7]": {"molecular_target": "Mitogen-activated protein kinase 9 (Homo sapiens, UniProt P45984)", "sequence (P45984 whole entry)": "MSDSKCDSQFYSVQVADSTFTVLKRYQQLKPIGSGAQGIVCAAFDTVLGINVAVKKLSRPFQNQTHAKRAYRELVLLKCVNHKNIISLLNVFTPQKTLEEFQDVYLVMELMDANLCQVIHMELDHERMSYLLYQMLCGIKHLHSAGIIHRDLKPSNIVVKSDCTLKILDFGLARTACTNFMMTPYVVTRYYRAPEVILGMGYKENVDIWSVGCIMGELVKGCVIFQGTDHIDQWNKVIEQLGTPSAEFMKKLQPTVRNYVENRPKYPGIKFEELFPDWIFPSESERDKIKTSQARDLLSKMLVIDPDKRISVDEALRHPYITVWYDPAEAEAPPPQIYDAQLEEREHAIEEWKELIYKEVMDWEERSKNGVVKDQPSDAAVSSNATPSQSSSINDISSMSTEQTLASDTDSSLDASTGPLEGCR", "assay": "Inhibition of human JNK2", "method_in_brief": "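Radiometric SPA kinase assay: 0.5 µg recombinant preactivated GST-JNK2, 1 µg biotinylated GST-c-Jun, and 2 µM [33P]γ-ATP (2 nCi/µL). Buffer was 50 mM Tris-HCl pH 8.0, 10 mM MgCl2, 1 mM DTT and 100 µM NaVO4, with or without inhibitor, 120 min at rt. Stopped with streptavidin SPA beads, 5 mM EDTA, 0.1% Triton X-100 and 50 µM ATP in PBS; 60 min. Beads were centrifuged, washed, and counted by scintillation.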"}, "[8]": {"molecular_target": "Dual specificity mitogen-activated protein kinase kinase 1 (Homo sapiens) (UniProt Q02750)", "sequence (Q02750 whole entry)": "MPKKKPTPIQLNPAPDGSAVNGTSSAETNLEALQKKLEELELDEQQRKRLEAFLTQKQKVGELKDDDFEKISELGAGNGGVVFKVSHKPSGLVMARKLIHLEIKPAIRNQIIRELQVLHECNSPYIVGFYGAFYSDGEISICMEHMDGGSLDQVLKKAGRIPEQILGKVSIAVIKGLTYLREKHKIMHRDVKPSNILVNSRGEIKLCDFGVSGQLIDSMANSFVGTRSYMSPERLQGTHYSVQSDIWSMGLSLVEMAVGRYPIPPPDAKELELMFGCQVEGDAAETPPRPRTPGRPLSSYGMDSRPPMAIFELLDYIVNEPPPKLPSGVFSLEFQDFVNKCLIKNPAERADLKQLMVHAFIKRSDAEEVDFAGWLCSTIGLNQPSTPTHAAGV", "assay": "Percentage activity of human MEK1 in the presence of 10 uM of compound and 10 uM of ATP in comparison with control"}, "[9]": {"molecular_target": "Protein kinase C alpha type (Homo sapiens) (UniProt P17252)", "assay": "Percentage activity of human PKC alpha -His in the presence of 10 uM of compound and 10 uM of ATP in comparison with control"}, "[10]": {"molecular_target": "Mitogen-activated protein kinase 1 (Homo sapiens) (UniProt P28482)", "assay": "Percentage activity of human MAPK1 in the presence of 10 uM of compound and 10 uM of ATP in comparison with control"}, "[11]": {"molecular_target": "Cyclin-dependent kinase 2/cyclin E (Homo sapiens) (UniProt P24864+P24941+O96020)", "assay": "Percentage activity of human CDK2 (with cyclin E) in the presence of 10 uM of compound and 10 uM of ATP in comparison with control", "format": "protein-complex assay"}, "[12]": {"molecular_target": "Tyrosine-protein kinase Fyn (Homo sapiens) (UniProt P06241)", "sequence (P06241 2-537 limits assumed)": "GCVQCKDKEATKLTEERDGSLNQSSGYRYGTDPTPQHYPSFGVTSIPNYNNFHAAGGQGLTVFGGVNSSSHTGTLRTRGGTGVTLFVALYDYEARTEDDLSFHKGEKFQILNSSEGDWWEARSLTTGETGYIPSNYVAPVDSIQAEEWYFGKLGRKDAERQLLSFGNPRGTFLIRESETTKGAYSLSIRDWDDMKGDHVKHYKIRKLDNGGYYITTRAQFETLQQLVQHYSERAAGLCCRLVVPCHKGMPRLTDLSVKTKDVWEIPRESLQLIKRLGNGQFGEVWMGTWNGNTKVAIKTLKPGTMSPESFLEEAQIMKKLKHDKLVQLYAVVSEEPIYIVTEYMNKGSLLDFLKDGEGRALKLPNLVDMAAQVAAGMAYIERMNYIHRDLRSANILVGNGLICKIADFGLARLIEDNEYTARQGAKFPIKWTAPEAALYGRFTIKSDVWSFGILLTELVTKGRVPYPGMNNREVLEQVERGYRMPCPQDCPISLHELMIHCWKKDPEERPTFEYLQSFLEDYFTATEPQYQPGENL", "assay": "Percentage activity of human Fyn in the presence of 10 uM of compound and 10 uM of ATP in comparison with control"}, "[13]": {"molecular_target": "Tyrosine-protein kinase Blk (Mus musculus) (UniProt P16277)", "assay": "Percentage activity of mouse Blk in the presence of 10 uM of compound and 10 uM of ATP in comparison with control"}, "[14]": {"molecular_target": "Cyclin-dependent kinase 1/cyclin B (Homo sapiens) (UniProt P06493+P14635+Q8WWL7+O95067)", "assay": "Percentage activity of human CDK1 (with cyclin B) in the presence of 10 uM of compound and 10 uM of ATP in comparison with control", "format": "protein-complex assay"}, "[15]": {"molecular_target": "Tyrosine-protein kinase ZAP-70 (Homo sapiens) (UniProt P43403)", "assay": "Percentage activity of human ZAP-70 in the presence of 10 uM of compound and 10 uM of ATP in comparison with control"}, "[16]": {"molecular_target": "Tyrosine-protein kinase ABL2 (Mus musculus) (UniProt Q4JIM5)", "assay": "Percentage activity of mouse Arg in the presence of 10 uM of compound and 10 uM of ATP in comparison with control"}, "[17]": {"molecular_target": "Protein kinase C theta type (Homo sapiens) (UniProt Q04759)", "assay": "Percentage activity of human PKC theta in the presence of 10 uM of compound and 10 uM of ATP in comparison with control"}, "[18]": {"molecular_target": "Cyclin-dependent kinase 7/ cyclin H (Homo sapiens) (UniProt P51946+P50613)", "assay": "Percentage activity of human CDK7 with cyclin H/MAT1) in the presence of 10 uM of compound and 10 uM of ATP in comparison with control", "format": "protein-complex assay"}, "[19]": {"molecular_target": "Cyclin-dependent kinase 5/CDK5 activator 1 (Homo sapiens) (UniProt Q00535+Q15078)", "assay": "Percentage activity of human CDK5 (with […]) in the presence of 10 uM of compound and 10 uM of ATP in comparison with control", "format": "protein-complex assay"}, "[20]": {"molecular_target": "Serine/threonine-protein kinase Chk1 (Homo sapiens) (UniProt O14757)", "assay": "Percentage activity of human CHK1 in the presence of 10 uM of compound and 10 uM of ATP in comparison with control"}, "[21]": {"molecular_target": "Tyrosine-protein kinase Fes/Fps (Homo sapiens) (UniProt P07332)", "assay": "Percentage activity of human Fes in the presence of 10 uM of compound and 10 uM of ATP in comparison with control"}, "[22]": {"molecular_target": "Serine/threonine-protein kinase PAK 2 (Homo sapiens) (UniProt Q13177)", "sequence (Q13177 whole entry)": "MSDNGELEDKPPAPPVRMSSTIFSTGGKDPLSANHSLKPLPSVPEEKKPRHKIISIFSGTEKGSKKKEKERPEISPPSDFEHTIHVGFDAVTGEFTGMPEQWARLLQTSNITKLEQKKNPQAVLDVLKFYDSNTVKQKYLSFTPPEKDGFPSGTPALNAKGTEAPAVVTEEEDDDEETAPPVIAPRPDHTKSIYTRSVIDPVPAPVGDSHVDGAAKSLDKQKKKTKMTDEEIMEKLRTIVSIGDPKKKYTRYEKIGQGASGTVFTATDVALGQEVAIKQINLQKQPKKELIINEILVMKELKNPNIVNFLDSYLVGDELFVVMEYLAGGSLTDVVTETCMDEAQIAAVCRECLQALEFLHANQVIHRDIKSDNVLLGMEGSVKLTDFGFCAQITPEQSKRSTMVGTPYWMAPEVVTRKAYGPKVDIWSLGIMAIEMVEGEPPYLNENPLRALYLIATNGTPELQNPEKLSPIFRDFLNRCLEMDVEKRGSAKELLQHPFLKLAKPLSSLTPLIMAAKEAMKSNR", "assay": "Percentage activity of human PAK2 in the presence of 10 uM of compound and 10 uM of ATP in comparison with control"}, "[23]": {"molecular_target": "Casein kinase II (Homo sapiens) (UniProt P67870+P68400+P19784)", "assay": "Percentage activity of human CK2 in the presence of 10 uM of compound and 10 uM of ATP in comparison with control", "format": "protein-complex assay"}, "[24]": {"molecular_target": "cAMP-dependent protein kinase (PKA) (Homo sapiens) (UniProt P22694+P17612+P22612)", "assay": "Percentage activity of human PKA in the presence of 10 uM of compound and 10 uM of ATP in comparison with control", "format": "protein assay"}, "[25]": {"molecular_target": "Inhibitor of nuclear factor kappa-B kinase subunit beta (Homo sapiens) (UniProt O14920)", "assay": "Percentage activity of human IKK beta in the presence of 10uM of compound and 10uM of ATP in comparison with control"}, "[26]": {"molecular_target": "Insulin receptor (Homo sapiens) (UniProt P06213)", "assay": "Percentage activity of human IR in the presence of 10 uM of compound and 10 uM of ATP in comparison with control"}}}
{"smiles": "O=C(NCc1ccc(S(=O)(=O)N2CCC(n3nnc4ccccc43)CC2)s1)c1ccc(Cl)cc1", "values": [{"measurement": "Activity", "setting": "[1]", "value": 75, "unit": "%"}, {"measurement": "Activity", "setting": "[2]", "value": 92, "unit": "%"}, {"measurement": "Activity", "setting": "[3]", "value": 95, "unit": "%"}, {"measurement": "Activity", "setting": "[4]", "value": 75, "unit": "%"}, {"measurement": "Activity", "setting": "[5]", "value": 93, "unit": "%"}, {"measurement": "Activity", "setting": "[6]", "value": 101, "unit": "%"}, {"measurement": "IC50", "setting": "[7]", "value": 650, "unit": "nM"}, {"measurement": "Activity", "setting": "[8]", "value": 98, "unit": "%"}, {"measurement": "Activity", "setting": "[9]", "value": 101, "unit": "%"}, {"measurement": "Activity", "setting": "[10]", "value": 97, "unit": "%"}, {"measurement": "Activity", "setting": "[11]", "value": 94, "unit": "%"}, {"measurement": "Activity", "setting": "[12]", "value": 46, "unit": "%"}, {"measurement": "Activity", "setting": "[13]", "value": 78, "unit": "%"}, {"measurement": "Activity", "setting": "[14]", "value": 102, "unit": "%"}, {"measurement": "Activity", "setting": "[15]", "value": 121, "unit": "%"}, {"measurement": "Activity", "setting": "[16]", "value": 91, "unit": "%"}, {"measurement": "Activity", "setting": "[17]", "value": 113, "unit": "%"}, {"measurement": "Activity", "setting": "[18]", "value": 94, "unit": "%"}, {"measurement": "Activity", "setting": "[19]", "value": 103, "unit": "%"}, {"measurement": "Activity", "setting": "[20]", "value": 130, "unit": "%"}, {"measurement": "Activity", "setting": "[21]", "value": 134, "unit": "%"}, {"measurement": "Activity", "setting": "[22]", "value": 88, "unit": "%"}, {"measurement": "Activity", "setting": "[23]", "value": 99, "unit": "%"}, {"measurement": "Activity", "setting": "[24]", "value": 78, "unit": "%"}, {"measurement": "Activity", "setting": "[25]", "value": 96, "unit": "%"}, {"measurement": "Activity", "setting": "[26]", "value": 103, "unit": "%"}]}
